Screening data from PubChem.
PGC1a acetyl up = raises PGC1a acetylation signal in U2OS cells | U2OS PGC1a acetylation AlphaScreen, overnight | activation, % at 15.6 µM | actives 0.21% (n = 350,000) | AID 651723;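 active = every replicate reaching activation of at least 50%, whatever the mean replicate activation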;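 note: hits raise the AlphaScreen acetylation signal above neutral controls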
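detection = AlphaScreen lysate read | assay system = U2OS cells expressing flag-PGC1a plus GCN5 | input = 7000 cells/well | dosing = one concentration | times = compound overnight at 37 °C, each detection step 1 h RT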
* = called active by the depositor. Only a sample is shown.

SMILES | PGC1a acetyl up
C#CCN1[C@H](/C=C/C2CC2)[C@H](Cc2ccccc2)OC(=O)[C@@H]1[C@@H]1N[C@@H](C(=O)OC)C(C)(C)S1 | -46
Cn1nnnc1Sc1ncnc2scc(-c3ccc(C#N)cc3)c12 | 74*
Cc1ccc(-c2nnc(Nc3ccccc3)c3ccccc23)cc1S(=O)(=O)NCC1CCCO1 (stereo unspecified) | 120*
CC(CCC(=O)O)C1CCC2C3CCC4CC(O)CCC4(C)C3CC(O)C12C (stereo unspecified) | -49
c1cncc(CNc2ncnc3ccc(-c4ccoc4)cc23)c1 | -55
Cc1cc(C)c(C#N)c(N2CCN(c3ccccc3)CC2)n1 | -49
COc1ccccc1-c1ccc(C2[C@@H]3CN(S(=O)(=O)c4ccc(C)cc4)C[C@H]2N3)cc1 (stereo partly specified) | 95*
CC(C)C#Cc1ccc2c(c1)O[C@@H](CN(C)C(=O)C1CC1)[C@@H](C)CN([C@@H](C)CO)S2(=O)=O | -48
O=C(CCC1CCCCC1)NCc1cccs1 | -41
NS(=O)(=O)c1ccc(CCNC(=O)c2ccc3nc4ccc(Cl)cc4c(=O)n3c2)cc1 | 85*
O=C(CCCc1cccs1)NCCc1c[nH]c2ccccc12 | -42
CC(=O)CS(=O)(=O)c1ccc(Oc2ccc(S(=O)(=O)CC(C)=O)cc2)cc1 | -41
Cc1ccc(NC(=S)c2ccncc2)cc1 | 66*
C[C@@]12C(=O)OC(=O)[C@]1(C)C1CCC2O1 | -47
Nc1nn(-c2ccccc2)nc1C(=O)OCc1ccccc1 | -72
CCO[C@H]1OC(C(=O)Nc2ccccc2)=C[C@@H](c2csc3ccccc23)[C@@H]1CCCO | -54
OCC1(Cc2ccc(F)cc2F)CCCN(Cc2ccc(Cl)cc2)C1 (stereo unspecified) | -46
CCCCOP(=O)(c1ccc(N(C)C)cc1)C(O)c1ccc(OC)cc1 (stereo unspecified) | -82
CC(C)(C)n1nnnc1CN(Cc1ccc(F)cc1)Cc1ccco1 | 92*
COc1ccccc1CN1C[C@@H]2C[C@@H](c3cccc(C)n3)N3CCC[C@@]23C1=O | -43
CC(C)(C)C(=O)NC(C(N)=O)=C(Cl)Cl | 65*
c1cc2c3c(cccc3c1)C(N1CCCCCC1)=N2 | 86*
OCCNc1nc(N2CCCCC2)nc2ccccc12 | -67
CC1(C)CC(=O)C2=C(C1)Nc1ccccc1N1C(=O)c3ccccc3C21 (stereo unspecified) | 58*
C=CCC1NS(=O)(=O)OC(CCc2ccccc2)C1O (stereo unspecified) | 104*
SMILES | PGC1a acetyl up
C[C@@H]1CN([C@H](C)CO)C(=O)c2cc(NS(=O)(=O)c3ccc(F)cc3)ccc2O[C@H]1CN(C)Cc1ccc(C(F)(F)F)cc1 | -56
C[C@H](CO)N1C[C@H](C)[C@@H](CN(C)C(=O)Nc2ccc(F)cc2)Oc2ncc(C#CC3CC3)cc2C1=O | -47
CC1=C/C(=N\OS(=O)(=O)c2ccccc2)C(C)=CC1=O | -60
C[C@H](CO)N1C[C@H](C)[C@@H](CN(C)C(=O)c2ccccn2)Oc2ncc(-c3cccc(C#N)c3)cc2C1=O | -58
O=C(COC(=O)c1cc[n+]([O-])cc1)Nc1cccc(Cl)c1Cl | -48
O=C(CNc1cccc2ccccc12)N/N=C/C(Br)=C/c1ccccc1 | 213*
CC1CCCC=CC2CC(OC(=O)CN(C)C)CC2C(O)C=CC(=O)O1 (stereo unspecified) | -67
Cc1nc(NCCc2ccccc2)c2nnn(Cc3ccccc3Cl)c2n1 | -42
CC(=O)N(c1cccc(C)c1)S(=O)(=O)c1ccc(Cl)cc1 | -53
C[N+]1(C)CCC(=C2c3ccccc3CC(=O)c3sccc32)CC1 | -94
Cc1noc(C)c1NC(=O)N(C)C[C@@H]1Oc2c(NS(=O)(=O)c3cn(C)cn3)cccc2C(=O)N([C@@H](C)CO)C[C@@H]1C | -54
C[C@@H]1CN([C@H](C)CO)C(=O)c2cc(NC(=O)Nc3ccc(F)cc3)ccc2O[C@@H](C)CCCCO[C@@H]1CN(C)C(=O)NC1CCCCC1 | -53
Cc1cc(C)c(S(=O)(=O)Nc2ccccc2-c2ccccc2)c(C)c1 | 79*
CCCSCC(=O)Nc1ncc2c(n1)-c1ccccc1CC2 | -45
N#CCSc1nnc(COc2ccc3ccccc3c2)o1 | 52*
O=C(NCc1ccco1)c1scc2c1OCCO2 | -50
Cc1cc(C)cc(N(CC(=O)NC2CC3CCC2C3)S(C)(=O)=O)c1 (stereo unspecified) | 83*
Nc1ncc([N+](=O)[O-])c(N2CCCCCC2)n1 | -53
O=C(CC1SC(=Nc2ccc3c(c2)OCCO3)NC1=O)Nc1ccc(F)cc1F (stereo unspecified) | 189*
CC(C(=O)OCn1nnc2ccccc2c1=O)N1C(=O)c2ccccc2C1=O (stereo unspecified) | -48
COC(=O)c1cc(C(=O)N2CCN(c3cccc(Cl)c3)CC2)cc([N+](=O)[O-])c1 | 78*
O=c1c(Cl)c(Cl)cnn1Cc1nnc(-c2ccc(Cl)cc2)o1 | 73*
O=C1CN(C(=O)COC(=O)/C=C/c2ccco2)c2ccccc2N1 | -40
CC(C)(CO)CNc1ccn2nccc2n1 | -43
COc1ccc(/C=C/c2cc(-c3ccc(C)cc3)o[n+]2C)cc1 | 121*
SMILES | PGC1a acetyl up
CCN(CC)S(=O)(=O)c1ccc(C(=O)Nc2cc(S(=O)(=O)N3CCOCC3)ccc2O)cc1 | -46
CCC(C)C(NC(=O)C1CCC(C)CC1)C(=O)NCc1cccnc1 (stereo unspecified) | 55*
CC1CCN(C(=O)COC(=O)c2ccc(Br)o2)CC1 | -50
COc1ccc(/C=N/NC(=O)c2cccnc2)cc1CN1CCOCC1 | -42
Cc1cc(S(=O)(=O)Nc2ccc3ccccc3c2)c(C)s1 | 58*
O=C(CCNC(=O)C1CCN(S(=O)(=O)c2ccc(F)cc2)CC1)NCc1ccccc1Cl | 64*
CCc1ccc(S(=O)(=O)/N=C2\C=C(Nc3ccc(O)cc3)C(=O)c3ccccc32)cc1 | -63
O=c1c2cn(Cc3ccc(F)cc3)c3ccc(F)cc3c-2nn1Cc1ccc(F)cc1 | -45
CC(C)(C)NC(=O)Cn1nnc(-c2ccccc2NC(=O)c2ccco2)n1 | -44
O=C(c1ccc(F)cc1)C(CN1CCOCC1)c1ccccc1 (stereo unspecified) | -60
Cc1cc(C)cc(C(=O)Nc2ccc3[nH]c(=O)[nH]c3c2)c1 | -48
Cc1nc2ccc(C(=O)Nc3ccccc3Cl)cc2s1 | -49
CN(NC(=O)c1ccccc1)C1=NS(=O)(=O)c2ccccc21 | -40
COc1cccc(-c2cc(C(=O)NCCCn3ccnc3)no2)c1 | 80*
CCc1ccc(C(=O)Nc2cccnc2Oc2ccc(Cl)cc2)cc1 | -87
O=C(Nc1ccc(N2CCN(C(=O)c3ccccc3)CC2)cc1)c1ccc([N+](=O)[O-])o1 | 122*
Cc1nn(C)c(C)c1N1C(=O)c2cccc3c(Br)ccc(c23)C1=O | -78
Cc1ccc2nsnc2c1NC(=O)c1ccc([N+](=O)[O-])o1 | -44
O=C(COc1ccccc1Cl)Nc1ccc(Cl)cn1 | 98*
